MITF act: MITF TRPM1 promoter activation in melanoma cells. SK-MEL-5 TRPM1-promoter luciferase, 24 h; % of positive control, neutral wells = 0. activation, % at 12.5 µM. 300,000 compounds, 0.75% hits. AID 588334;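 active means mean activation of at least 80% with every replicate also reaching 80%; inconclusive means mean reaches 80% but some replicate falls short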
NSD2 HMT inh: NSD2 (human) methyltransferase inhibition | O96028 | NSD2 peptide methylation, AlphaScreen, 120 min | inhibition, % at 12.5 µM | 310,000 compounds, 0.54% hits | AID 743445; in the data active means inhibition above about 50%
Casp6 inh: inhibitors of human caspase-6; purified caspase-6, Z-VEID-R110 cleavage fluorescence; inhibition, % at 12.5 µM; 350,000 compounds, 0.53% hits; AID 686996;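 active means mean inhibition across replicates at least about 35%, with every replicate also reaching that limit, limit read from the data; inconclusive means only one of the two criteria met; inactive means neither criterion met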
Target sequence (P55212 24-179 limits assumed): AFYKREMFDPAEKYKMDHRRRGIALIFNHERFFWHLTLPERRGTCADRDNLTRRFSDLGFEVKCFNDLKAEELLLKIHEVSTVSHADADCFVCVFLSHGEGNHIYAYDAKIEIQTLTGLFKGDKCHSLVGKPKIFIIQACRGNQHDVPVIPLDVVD
Target sequence (P55212 194-293 limits assumed): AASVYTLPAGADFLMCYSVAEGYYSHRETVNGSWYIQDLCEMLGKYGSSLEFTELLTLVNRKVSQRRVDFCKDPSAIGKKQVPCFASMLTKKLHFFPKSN
Wnt bcat act: activators of Wnt/beta-catenin signaling; Wnt/beta-catenin reporter cell assay, activator, plate reader; AID 743398; 300,000 compounds, 1.2% hits; activation, % at 9.35 µM; in the data active means activation above about 30%, passing the limit was not always enough; inconclusive means no clear call, values can overlap the other calls
XiGFP reactiv: X-chromosome reactivation activator; XiGFP mouse fibroblasts, % GFP-positive cells imaging, 3 d; cells co-treated with 5-aza-dC sensitizer; scaled so ellipticine positive control = 100%; activation, % at 7.58 µM; 360,000 compounds, 0.055% hits; AID 743238;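 active means mean normalized replicate activation at least 10% and every replicate at or above 10%; inconclusive means only one of the two criteria met; inactive means mean below 10% and not all replicates reach 10%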
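System: 68-5-11 XiGFP fibroblast line | Buffer or medium: DMEM containing 5-aza-dC | Compound: Single point | Times: Compounds 3 days, fix/stain 15 min at room temperature | Benchmarks: Positive control ellipticine, 6 µM final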
esBAF inh: blocks esBAF chromatin remodeling in mouse ES cells | Bmi1-luciferase knock-in reporter, 24 h; 100% = twice the neutral-well signal | reporter increase, % at 12.5 µM | 350,000 compounds, 2% hits; in the data active means activation above about 40%; inconclusive means no clear call, values can overlap the other calls;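 further: a rise in the Bmi1 reporter signal indicates esBAF inhibition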
Large screens that a line does not name were inactive. Sampled rows, rich in hits. Any-hit rate of the full collection: about 3%.

CC(=O)N(C)C[C@@H]1Oc2ccc(NS(C)(=O)=O)cc2CC(=O)N(C)C[C@H]1C	none (no result: MITF act, NSD2 HMT inh, Casp6 inh, Wnt bcat act, esBAF inh)
N#C/C(=C/c1cccs1)c1nc2ccccc2[nH]1	esBAF inh 134 (no result: Casp6 inh, Wnt bcat act)
CC(=O)c1ccc(N2CCN(S(=O)(=O)c3ccc4c(c3)NC(=O)CC(=O)N4)CC2)cc1	none
Cc1noc(C)c1S(=O)(=O)N(C)C[C@H]1Oc2ccc(NC(=O)Nc3ccc(C(F)(F)F)cc3)cc2C(=O)N([C@H](C)CO)C[C@@H]1C	none (no result: MITF act, NSD2 HMT inh, Casp6 inh, Wnt bcat act, esBAF inh)
O=C(O)CN1C(=O)/C(=C\c2cc(Br)ccc2OCc2ccc([N+](=O)[O-])cc2)SC1=S	Casp6 inh 55
CCNc1oc(COc2cccc(C)c2)nc1C#N	esBAF inh 45 (no result: Casp6 inh, Wnt bcat act, XiGFP reactiv)
CCC(=O)Nc1ccc2c(c1)C(=O)N(C)C[C@@H](OC)[C@@H](C)CN(Cc1ccccn1)[C@H](C)CO2	none (no result: MITF act, NSD2 HMT inh, Wnt bcat act)
CCc1cc(C(=O)COc2ccc(F)cc2)c(O)cc1O	Wnt bcat act 42 (no result: esBAF inh)
Cc1ccc(-c2nc3ccc(Cl)cn3c2Cc2ccsc2)cc1	Casp6 inh 37, Wnt bcat act inconclusive (no result: MITF act, NSD2 HMT inh)
CCOC(=O)c1cc2c(=O)c3cc(C)ccc3oc2nc1C	none (no result: NSD2 HMT inh, Casp6 inh, Wnt bcat act, XiGFP reactiv, esBAF inh)
O=C(NCCCc1ccccc1)c1ccc([N+](=O)[O-])cc1Cl	none (no result: MITF act)
C[C@H](CO)N1C[C@H](C)[C@H](CN(C)Cc2ccc(Cl)c(Cl)c2)OCCCC[C@H](C)Oc2ccc(NS(=O)(=O)c3ccc(F)cc3)cc2C1=O	none (no result: MITF act, NSD2 HMT inh, Wnt bcat act)
COC(=O)NN=C1CCC(c2ccccc2)CC1 (centres undefined)	none
CC(C)NC(=O)N1C[C@@H]2C(c3ccc(Br)cc3)[C@H](C1)N2CC(F)(F)F (some centres undefined)	none (no result: MITF act, NSD2 HMT inh, Casp6 inh, Wnt bcat act, esBAF inh)
CO[C@H]1CN(C)C(=O)c2cc(NC(=O)c3ccccc3F)ccc2OC[C@@H](C)N(C)C[C@H]1C	none (no result: MITF act, NSD2 HMT inh, Wnt bcat act)
CN1CCCN(C(=O)CNC(=O)c2ccccc2F)CC1	none
COc1ccc(/C(N)=N/OC(=O)c2cccs2)cc1	Wnt bcat act 40 (no result: esBAF inh)
O=C(C[C@H]1CC[C@H]2[C@@H](COC[C@@H](O)CN2C(=O)c2cnccn2)O1)NCc1ccc(F)cc1	none (no result: MITF act, NSD2 HMT inh, Wnt bcat act)
CSc1ccc(/C=N/n2c(C)cc(C)cc2=O)cc1	MITF act 87 (no result: Casp6 inh, XiGFP reactiv)
N#Cc1c(NC(=O)c2ccc(Cn3cc(Br)cn3)o2)sc2c1CCCCC2	esBAF inh 44.3 (no result: Casp6 inh, Wnt bcat act, XiGFP reactiv)
Cc1c(O)ccc(C(=O)COc2ccc(F)cc2)c1O	MITF act inconclusive, esBAF inh 80 (no result: Casp6 inh, Wnt bcat act, XiGFP reactiv)
CCOC(=O)COn1c(-c2cccc(Cl)c2)nc2ccc([N+](=O)[O-])cc21	MITF act 86.8 (no result: Casp6 inh, Wnt bcat act, XiGFP reactiv, esBAF inh)
CC(=O)Nc1cc(C)c2nc(NC(C)=O)sc2c1	none
COCC(=O)Nc1ccc2c(c1)C(=O)N(C)[C@@H]1CC[C@H](CC(=O)NCc3ccccc3F)O[C@H]1CO2	none (no result: MITF act, NSD2 HMT inh, Wnt bcat act)
O=C(COc1ccccc1[N+](=O)[O-])Nc1ccc(Br)cc1	Wnt bcat act 48.3 (no result: NSD2 HMT inh, esBAF inh)
CCOC(=O)CC1COCCN1C(=O)c1ccc2oc(Cc3ccccc3)nc2c1 (centres undefined)	MITF act inconclusive, esBAF inh 52
O=C(OCC(=O)N1CCC(Cc2ccccc2)CC1)c1ccccc1O	MITF act 90 (no result: esBAF inh)
O=C(C[C@H]1CC[C@@H](NC(=O)CN2CCOCC2)[C@H](CO)O1)NC1CCCCC1	none (no result: MITF act, NSD2 HMT inh, Wnt bcat act)
Cc1cccc(-n2ncc3c(NCc4cccnc4)ncnc32)c1	esBAF inh 88 (no result: NSD2 HMT inh)
CCCCOc1ccc(C(=O)OCC(=O)N2CCOCC2)cc1	Casp6 inh 61.4
CCCNC(=O)Nc1ccc2c(c1)C(=O)N(C)[C@@H]1CC[C@H](CC(=O)NCC3CCCCC3)O[C@H]1CO2	none (no result: MITF act, NSD2 HMT inh, Wnt bcat act)
O=C1c2ccc(Oc3cccc([N+](=O)[O-])c3)cc2C(=O)N1c1ccccn1	none (no result: esBAF inh)
O=C(C[C@H]1CC[C@H]2[C@@H](COC[C@H](O)CN2Cc2ccc(Oc3ccccc3)cc2)O1)N1CCCCC1	none (no result: MITF act, NSD2 HMT inh, Wnt bcat act)
Cc1c(C(=O)Oc2cccc3ccccc23)cnn1-c1ccccc1	esBAF inh 45 (no result: Casp6 inh, Wnt bcat act, XiGFP reactiv)
CCOC(=O)N1CCN(C(=O)CSCC(=O)Nc2nc(-c3ccc4c(c3)OCO4)cs2)CC1	esBAF inh inconclusive (no result: NSD2 HMT inh, Casp6 inh, XiGFP reactiv)
Cc1ccsc1C(=O)OCc1cc(=O)n2ccsc2n1	Wnt bcat act 54 (no result: NSD2 HMT inh)
COc1ccc(NC(=O)N(C)C[C@H]2Oc3c(NS(=O)(=O)c4ccccc4)cccc3C(=O)N([C@H](C)CO)C[C@H]2C)cc1	none (no result: MITF act, NSD2 HMT inh, Casp6 inh, Wnt bcat act)

Screens: PubChem BioAssay, Broad Institute
